According to PubChem BioAssay:
Active and inactive are the calls of the source.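 Rule for the calls, unless noted: active = mean duplicate potentiation above the buffer control mean plus 5 SD of buffer wells; inactive = the rest.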

Tests used:
[1] = nonspecific flux increase, KCNQ1-free cells – parental CHO cells, counter-screen for KCNQ1 potentiator project (AID 493006;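 active = duplicate-averaged activation above buffer control mean plus 5 SD of those controls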); settings: parental CHO-K1 cells, FluxOR thallium flux, at 10 µM; stronger effect = higher value
Outline: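 Assay system: Untransfected host CHO-K1 cells with FluxOR thallium dye | Probe or stimulus: Potassium/thallium depolarization pulse | Schedule: Overnight 37 °C plating, 90 min RT dye, 20 min compound | Detection: Kinetic thallium-flux fluorescence | Read-out: Max-minus-min fluorescence over baseline, percent of buffer-to-R-L3 span | Benchmarks: Low control buffer, high control R-L3 activator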

[2] = target: Potassium voltage-gated channel subfamily KQT member 1 (Homo sapiens) (UniProt P51787); assay: enhancement of KCNQ1 channel thallium flux – FluxOR thallium flux, CHO cells, duplicates, confirmation (AID 493007;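 active = potentiation averaged over duplicate wells exceeding buffer-only control mean by more than 3 SD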;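 for outcome: cells depolarized by a potassium plus thallium sulfate stimulus after compound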); settings: KCNQ1 cell line, FluxOR thallium flux fluorescence, at 10 µM; stronger effect = higher value, % of reference activator effect, buffer zero
Outline: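 Material: KCNQ1-expressing CHO cell line; Incubation: FluxOR dye loading 90 min, compound exposure 20 min, room temperature; Detection: FluxOR Tl+ flux fluorescence, 10 s baseline plus 110 s recording; Read-out: percent activation between buffer and R-L3 responses; Control set: buffer-only wells as 0% and R-L3 activator as 100%; Replication: duplicate wells per compound.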

[3] = target: Potassium voltage-gated channel subfamily KQT member 2 (Rattus norvegicus) (UniProt O88943); assay: KCNQ2 thallium flux enhancement – KCNQ2-CHO-K1 cells, selectivity assay for KCNQ1 potentiator project (AID 493009); settings: FluxOR thallium flux fluorescence, at 10 µM; stronger effect = higher value, scaled: buffer 0, activator control 100;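 note: assay conditions were tuned for KCNQ1 rather than KCNQ2 modulators; signal is max minus min fluorescence divided by baseline after thallium stimulus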
[4] = target: Potassium voltage-gated channel subfamily KQT member 1 (Homo sapiens) (UniProt P51787); assay: KCNQ1 activators by electrophysiology – IonWorks patch clamp, KCNQ1-CHO cells, orthogonal assay for KCNQ1 potentiator project, confirmation (AID 493184;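 active = current rise at least 3 SD above the untreated control mean in each of two repeat wells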); settings: automated patch clamp current, at 10 µM; stronger effect = higher value
Outline: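 assay system = KCNQ1-expressing CHO cells | medium = external bath solution at pH 7.4 | probe or stimulus = 2,000 ms depolarization, -90 to +40 mV | compound dosing = 10 µM final, single point | measured by = automated voltage clamp, amphotericin B perforated patch | measure = percent current increase versus pre-compound level | replication = duplicates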

[5] = target: Potassium voltage-gated channel subfamily E member 1 (Homo sapiens) + Potassium voltage-gated channel subfamily KQT member 1 (Homo sapiens) (UniProt P15382+P51787); assay: KCNQ1-E1 channel activation – thallium flux, CHO-K1 KCNQ1/E1 cells, selectivity assay for KCNQ1 potentiator project, confirmation (AID 493186;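 active = mean duplicate activation above the buffer control mean plus 5 SD of those controls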); settings: FluxOR thallium flux, at 10 µM; stronger effect = higher value
Outline: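 Test system – CHO-K1 cells with KCNQ1/E1 · Measured by – FluxOR Tl+ flux fluorescence, kinetic read · Controls – buffer low control, R-L3 high control · Times – dye 90 min, compound 20 min, room temperature · Replication – duplicate wells per compound · Doses – one test concentration · Evaluation – fluorescence rise relative to baseline, as percent of R-L3 response above buffer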

Potassium voltage-gated channel subfamily KQT member 2 (Rattus norvegicus), sequence (O88943 whole entry, looked up): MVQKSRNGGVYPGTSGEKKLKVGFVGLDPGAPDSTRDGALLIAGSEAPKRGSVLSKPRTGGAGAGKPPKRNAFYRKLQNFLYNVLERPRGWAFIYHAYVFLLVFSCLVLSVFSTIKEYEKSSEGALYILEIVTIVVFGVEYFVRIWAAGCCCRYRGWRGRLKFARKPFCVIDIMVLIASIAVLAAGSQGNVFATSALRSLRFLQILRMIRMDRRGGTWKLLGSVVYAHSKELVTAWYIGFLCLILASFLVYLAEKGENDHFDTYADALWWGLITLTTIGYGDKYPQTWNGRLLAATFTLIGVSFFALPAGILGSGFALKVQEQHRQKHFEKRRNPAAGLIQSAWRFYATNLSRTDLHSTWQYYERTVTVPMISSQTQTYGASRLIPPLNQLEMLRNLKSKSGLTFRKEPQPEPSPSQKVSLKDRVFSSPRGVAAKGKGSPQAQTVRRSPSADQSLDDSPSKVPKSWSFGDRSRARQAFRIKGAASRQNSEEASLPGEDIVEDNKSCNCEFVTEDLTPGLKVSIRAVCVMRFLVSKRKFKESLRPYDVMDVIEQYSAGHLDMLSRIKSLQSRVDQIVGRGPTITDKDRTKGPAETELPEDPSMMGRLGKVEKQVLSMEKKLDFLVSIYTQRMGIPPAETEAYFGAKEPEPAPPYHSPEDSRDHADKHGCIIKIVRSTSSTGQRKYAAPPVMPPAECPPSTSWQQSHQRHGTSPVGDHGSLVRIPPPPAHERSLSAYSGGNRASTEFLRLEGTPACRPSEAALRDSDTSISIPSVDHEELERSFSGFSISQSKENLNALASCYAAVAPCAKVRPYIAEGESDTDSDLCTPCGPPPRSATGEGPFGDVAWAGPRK
Potassium voltage-gated channel subfamily E member 1 (Homo sapiens) + Potassium voltage-gated channel subfamily KQT member 1 (Homo sapiens), sequence (P51787 whole entry, looked up): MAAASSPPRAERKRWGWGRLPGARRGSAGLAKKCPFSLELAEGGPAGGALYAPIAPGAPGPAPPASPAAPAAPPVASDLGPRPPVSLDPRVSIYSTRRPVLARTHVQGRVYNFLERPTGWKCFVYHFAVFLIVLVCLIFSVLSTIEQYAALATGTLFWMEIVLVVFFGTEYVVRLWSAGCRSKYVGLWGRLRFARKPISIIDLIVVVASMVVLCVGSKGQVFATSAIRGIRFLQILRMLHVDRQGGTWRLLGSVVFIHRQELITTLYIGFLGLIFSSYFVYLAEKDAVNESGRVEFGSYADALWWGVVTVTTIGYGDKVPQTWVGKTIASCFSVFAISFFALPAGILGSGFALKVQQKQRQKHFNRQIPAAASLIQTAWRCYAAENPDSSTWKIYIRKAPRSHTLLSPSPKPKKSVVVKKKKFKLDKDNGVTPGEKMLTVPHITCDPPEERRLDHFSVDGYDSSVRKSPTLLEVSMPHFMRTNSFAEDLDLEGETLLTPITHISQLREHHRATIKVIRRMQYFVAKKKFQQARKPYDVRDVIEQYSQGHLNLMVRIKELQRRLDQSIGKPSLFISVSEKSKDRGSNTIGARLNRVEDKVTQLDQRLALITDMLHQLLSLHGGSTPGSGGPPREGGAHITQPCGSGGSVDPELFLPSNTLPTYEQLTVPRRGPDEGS
Potassium voltage-gated channel subfamily KQT member 1 (Homo sapiens), sequence (P51787 whole entry, looked up): as above

Row | Structure (SMILES) | outcome [1] | potentiation [2] | outcome [3] | outcome [4] | outcome [5] | potentiation [3] | outcome [2]
1 | C=CS(=O)(=O)c1sc(Cl)c(N2CCOCC2)c1[N+](=O)[O-] | inactive | 19% (active) | inactive | inactive | inactive | – | –
2 | Cc1cccc(C(=O)NC(=S)NNC(=O)COc2c(C)cccc2C)c1 | inactive | 29.5% (active) | – | inactive | inactive | 176% (active) | –
3 | CCOC(=O)Cc1csc(NC(=S)NC(=O)c2ccc(Cl)cc2)n1 | inactive | – | inactive | inactive | inactive | – | inactive
4 | CCC1CCCCN1CCCNC(=O)CSc1nc2nc(C)c(Cc3ccccc3)c(C)n2n1 (stereo not given) | inactive | – | inactive | inactive | inactive | – | inactive
5 | CC1CCCCN1CCCNC(=O)Cn1ncc2c([nH]c3ccccc32)c1=O (stereo not given) | inactive | – | inactive | inactive | inactive | – | inactive
6 | O=C(NC(=S)Nc1ccc(Cl)cn1)c1cccs1 | inactive | – | inactive | inactive | inactive | – | inactive
7 | COc1ccc(CNC(=O)CSc2nc3ccc(OC)cc3[nH]2)cc1 | inactive | – | inactive | inactive | inactive | – | inactive
8 | COc1cccc(C2C3=C(N=c4s/c(=C\c5ccc(OCC(=O)O)cc5)c(=O)n42)c2ccccc2CC3)c1 (stereo not given) | inactive | 53% (active) | inactive | inactive | inactive | – | –
9 | CC(C1CC2CCC1C2)n1c(-c2ccco2)n[nH]c1=S (stereo not given) | inactive | – | inactive | inactive | inactive | – | inactive
10 | COC(=O)N1C(=O)[C@@](Cc2ccccc2)(c2ccccc2)N1C(=O)OC | inactive | 24% (active) | inactive | inactive | inactive | – | –
11 | NC(=Nc1ccc(Cl)cc1)c1ccccc1 | inactive | – | inactive | inactive | inactive | – | inactive
12 | CC(=O)C[C@H]1c2cc(C(F)(F)F)ccc2S(=O)(=O)N1C1CCCCC1 | inactive | 74% (active) | inactive | inactive | inactive | – | –
13 | CN1CCN(c2ccc(S(=O)(=O)N3CCCCC3)cc2NC(=O)COc2cccc(Cl)c2)CC1 | inactive | – | inactive | inactive | inactive | – | inactive
14 | O=C(NCC1CCCO1)c1cccc(Oc2ccccc2)c1 (stereo not given) | inactive | – | inactive | inactive | inactive | – | inactive
15 | CN(C)c1ccnc(N(Cc2ccccc2)Cc2ccccc2)c1C#N | inactive | – | inactive | inactive | inactive | – | inactive
16 | O=[N+]([O-])c1cccc(/C=N/Nc2nc(NCc3ccccc3)nc(N3CCOCC3)n2)c1O | inactive | – | inactive | inactive | inactive | – | inactive
17 | COc1ccc(C(=O)N=C2CCC(C#N)=C3c4cc(OC)c(OC)cc4CCN23)cc1 | inactive | 34.5% (active) | inactive | inactive | inactive | – | –
18 | CC1(C)CC(Nc2ccc(Nc3ccccc3)cc2)CC(C)(C)N1 | inactive | 23.5% (active) | inactive | inactive | inactive | – | –
19 | O=C(CN(CCO)c1ccccc1)Nc1cccc(S(=O)(=O)N2CCCC2)c1 | inactive | 22.5% (active) | inactive | inactive | inactive | – | –
20 | Cc1onc(-c2ccccc2)c1C(=O)NC(=S)Nc1sc2c(c1C#N)CCCC2 | inactive | 31.5% (active) | inactive | inactive | inactive | – | –
21 | CCCOC(=O)C1=C(C)NC2=C(C(=O)CCC2)C1c1ccc(N(C)C)cc1 (stereo not given) | inactive | – | inactive | inactive | inactive | – | inactive
22 | CCCC(=O)N(Cc1cccnc1)c1nc2c(OC)ccc(Cl)c2s1 | inactive | 51.5% (active) | inactive | inactive | inactive | – | –
23 | O=c1c2cc(Cl)ccc2[nH]c(=S)n1Cc1cccs1 | inactive | – | – | inactive | inactive | 142% (active) | inactive
24 | Cc1ccc(C(=O)CSc2nnc3c4ccccc4nc(C(C)(C)C)n23)cc1 | inactive | – | inactive | inactive | inactive | – | inactive
25 | Cc1ccc(-n2c(C)cc(/C=N/NC(=O)c3ccncc3)c2C)cc1C | inactive | 30% (active) | inactive | inactive | inactive | – | –
26 | O=C(NC1CCCC1)C(c1cccnc1)N(C(=O)c1csnn1)c1ccccc1 (stereo not given) | inactive | 27% (active) | inactive | inactive | inactive | – | –
27 | C/C(=N\NC(=S)NCCc1ccccc1)c1cccs1 | inactive | – | inactive | inactive | inactive | – | inactive
28 | Fc1ccc(/C=N/n2c(-c3cccs3)n[nH]c2=S)cc1 | inactive | – | inactive | inactive | inactive | – | inactive
29 | CCOC(=O)c1c(N)sc(C(C)=O)c1C | inactive | – | inactive | inactive | inactive | – | inactive
30 | COc1cccc(NC(=S)NC(=O)c2c(Cl)c(C)nn2C)c1 | inactive | – | inactive | inactive | inactive | – | inactive
